KCNK3 inh: human KCNK3 channel inhibitors, primary screen, CHO cells, FluxOR thallium flux, B-score | Potassium channel subfamily K member 3 (Homo sapiens), O14649 | FluxOR fluorescence; hits give low values | 0.84% of 340,000 active | B-score at 10 µM;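 active = B-score under library mean minus 4 SD, starting fluorescence ratio at most library mean plus 5 SD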;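 note: more negative B-score means stronger inhibition of thallium flux through KCNK3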
Target sequence (O14649 whole entry, looked up): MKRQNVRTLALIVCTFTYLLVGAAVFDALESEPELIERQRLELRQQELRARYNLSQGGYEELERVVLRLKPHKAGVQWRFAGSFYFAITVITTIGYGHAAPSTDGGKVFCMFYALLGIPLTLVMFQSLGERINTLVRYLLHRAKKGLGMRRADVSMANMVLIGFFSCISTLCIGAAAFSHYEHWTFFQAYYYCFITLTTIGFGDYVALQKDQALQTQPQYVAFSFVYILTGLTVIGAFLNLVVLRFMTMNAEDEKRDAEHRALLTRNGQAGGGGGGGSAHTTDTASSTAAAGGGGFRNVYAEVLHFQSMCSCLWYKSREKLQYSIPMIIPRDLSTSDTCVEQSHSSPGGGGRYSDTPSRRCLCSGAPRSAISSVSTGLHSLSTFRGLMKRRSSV
Kir21 block: inhibitors of mouse Kir2.1 inward-rectifier potassium channel | Inward rectifier potassium channel 2 (Mus musculus), P35561 | HEK293-Kir2.1, FluxOR thallium flux fluorescence; hits give low values | B-score at 10 µM | 0.85% of 310,000 active | AID 1672, 2009;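 active = fluorescence ratio B-score at or below minus 3 SD of library scores, with starting-brightness B-score within 2 SD, cut at about -4.2 in these data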;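 note: channel flux triggered by added potassium and thallium sulfate stimulus; B-score of peak minus minimum fluorescence over baseline after thallium stimulus; more negative B-score means stronger Kir2.1 block with less thallium influx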
KCNQ1 act: potentiators or activators of KCNQ1 channel, primary screen, cell-based, thallium flux, high-throughput; 0.35% of 310,000 active; B-score at 10 µM; CHO-K1 KCNQ1, thallium flux FluxOR fluorescence; hits give high values; Potassium voltage-gated channel subfamily KQT member 1 (Homo sapiens), P51787; AID 2648, 2010;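 active = fluorescence ratio B-score, a plate-corrected score, at least three library SD, with initial intensity B-score within 5 SD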
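System: Stable KCNQ1 CHO-K1 line | Incubation: 90 min dye loading and 20 min compound exposure, both at room temperature | Measure: Ratio B score | Medium: Assay buffer for compound exposure, DMSO matched across wells | Compound dosing: Single-concentration screen | Probe or stimulus: K+/Tl+ depolarizing stimulus | Measured by: Kinetic FluxOR fluorescence, 10 s baseline plus 110 s post-stimulus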
hERG rescue: hERG rescue from dofetilide block, primary screen, cell-based, CHO-hERG, FluxOR thallium flux, dofetilide IC70; activation (rescue from dofetilide block), less the hit threshold, % at 10 µM; Voltage-gated inwardly rectifying potassium channel KCNH2 (Homo sapiens), Q12809; 0.51% of 310,000 active; dofetilide IC70 present;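 active = activation above the mean of controls blocked by dofetilide plus 5 SD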;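 note: thallium influx through hERG after potassium depolarization seen as dye fluorescence rise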
KCNQ1 inh: inhibitors of human KCNQ1 channel, primary screen, cell-based, thallium flux, high-throughput; 1.3% of 310,000 active; AID 2642, 2010; B-score at 10 µM; Potassium voltage-gated channel subfamily KQT member 1 (Homo sapiens), P51787; CHO-K1 KCNQ1, FluxOR thallium flux fluorescence; hits give high values;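 active = compounds whose thallium flux B-score, printed positive for inhibition, exceeds three library SD while starting fluorescence stays within three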;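 note: channel opened by potassium depolarization with thallium stimulus after 20 min compound exposure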
KCNK9 inh: KCNK9 potassium channel inhibitors, primary screen, HEK293 cells, thallium flux | Potassium channel subfamily K member 9 (Homo sapiens), Q9NPC2 | FluxOR thallium flux fluorescence; hits give low values | B-score at 10 µM | 1.2% of 310,000 active;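 active = ratio B-score over 3 SD below the library mean, with starting fluorescence within 5 SD of its mean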;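 note: negative B-score means less thallium flux so channel inhibition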
KCNK9 inh conf: KCNK9 potassium channel inhibitors, confirmation, HEK293 cells, thallium flux, duplicate | shares compounds with KCNK9 inh | FluxOR thallium flux fluorescence | inhibition, % at 10 µM | 43% of 4,900 active | AID 492992, 2010;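 active = thallium signal inhibited by more than 5 SD of the compound-free buffer control wells, on both duplicate plates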;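 note: 0% = assay buffer control wells without compound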
Kir2-1 spec: mouse Kir2.1 channel inhibition, confirmation, selectivity assay for KCNK9 modulator project, cell-based, HEK293, thallium flux. shares compounds with KCNK9 inh. Kir2.1 cells, FluxOR thallium flux fluorescence. inhibition, % at 10 µM. 4% of 4,900 active. AID 492993, 2010;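 active = thallium signal drop more than 5 SD beyond the mean of the no-compound control wells, seen in both duplicate plates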;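 note: signal is fluorescence rise after thallium addition divided by baseline fluorescence; plate controls were assay buffer only for no effect and full block by chlorpromazine control for full effect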
HEK293 Tl ctr: thallium flux in non-induced HEK293 cells, confirmation, counter-screen for KCNK9 inhibitor project, cell-based, second counter screen, non-induced KCNK9-HEK293 | shares compounds with KCNK9 inh | FluxOR thallium flux | inhibition, % at 10 µM | 40% of 4,900 active | AID 492997, 2010;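 active = thallium signal drop beyond 5 SD of the untreated control mean, on both duplicate plates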;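 note: plate controls were buffer only IC0 wells for no effect and SID17386958 at its maximal inhibitory level for full effect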
An asterisk follows results filed as active; i = inactive; / = not tested or not shown. Hits are enriched below; roughly 3.7% of the tested compounds scored in any of these assays.

SMILES | KCNK3 inh | Kir21 block | KCNQ1 act | hERG rescue | KCNQ1 inh | KCNK9 inh | KCNK9 inh conf | Kir2-1 spec | HEK293 Tl ctr
Nc1nc(=S)ss1 | i | / | / | / | / | / | / | / | /
COc1ccc(CNC(=O)CSCc2cnn(-c3ccccc3)c2-n2cccc2)cc1 | i | -4.9* | i | -16 | i | i | i | i | i
Cc1nc(NCC(c2ccccc2)N(C)C)c2c(C)c(C)sc2n1 (stereo unspecified) | i | 0.48 | i | -11 | i | i | i | i | i
Cc1ccc(O)c(CNc2cccc3cccnc23)c1 | i | 0.35 | i | -17 | i | -9.7* | 60%* | i | 36%*
COC(=O)c1ccc(OC)c(CN2CCCN(Cc3cc(C)ccc3C)S2(=O)=O)c1 | i | -0.59 | i | -5 | i | -17* | 62%* | i | 28%*
Cc1ccccc1OCC(=O)N1N=C(C(F)(F)F)CC1(O)C(C)(C)C (stereo unspecified) | i | -0.1 | i | -11 | i | i | / | / | /
Cc1ccc(Cl)cc1N1CCN(C(c2cccnc2)c2nnnn2C2CCCCC2)CC1 (stereo unspecified) | -11* | 0.02 | i | -7 | i | -13* | 37%* | i | 44%*
COc1cccc(CN2C(=O)[C@@H]3Cc4c([nH]c5ccccc45)C(C)(C)N3C2=O)c1 | i | -0.46 | i | -8 | i | i | / | / | /
O=C(Cn1cnc2ccccc2c1=O)NNC(=O)c1ccccc1 | i | -0.08 | i | -8 | i | i | / | / | /
COc1ccc2c(C)cc(SCC(=O)Nc3nsc(-c4ccc(C)cc4)n3)nc2c1 | i | -0.3 | i | -22 | i | -14* | 48%* | i | i
CN1CCc2c(n(CC(O)CN(CCO)CCO)c3ccccc23)C1=O (stereo unspecified) | i | -0.64 | i | -8 | i | i | / | / | /
COc1ccc(NC(=O)CCSc2ccc(C)cc2)cc1S(=O)(=O)Nc1ccccc1Cl | i | -1.2 | i | -6 | i | i | i | i | i
CCOC(=O)c1[nH]c2ccccc2c1NC(=O)C(C)(C)C | i | -0.25 | i | -13 | i | i | / | / | /
Cc1ccccc1N1CCN(c2ncnc3scc(-c4cccs4)c23)CC1 | i | 0.24 | i | -18 | i | -14* | 44%* | i | i
Cc1ccc(N2C(=O)CC(Cc3cc(C)cc(C)c3)C2=O)cc1 (stereo unspecified) | i | 1.1 | i | -12 | i | i | / | / | /
CCOC(=O)C1=C(C)NC(SCC(=O)O)=NC1c1ccccc1 (stereo unspecified) | / | 0.69 | i | -16 | i | i | / | / | /
O=C(CSc1nc(Nc2ccccc2)nc(N2CCOCC2)n1)NC1CCCCC1 | i | 2.4 | i | -6 | i | i | / | / | /

Assay outcomes as filed in PubChem.
